Paper PMC6988732 (The Biochemical journal, 2013)
Residue numbers refer to the chain shown, from its start. Several values for one entry are separate records, joined by “and”; a condition that tells them apart may be missing. Equal values may be shown once.

Columns and labels:
PKCθC1B wild-type = molecular target: T1, PKCθC1B wild-type (Mus musculus, UniProt Q02111); assay: [3H]PDBu binding assay; conditions: PKCθ C1B WT
T1 sequence (Q02111 232-281): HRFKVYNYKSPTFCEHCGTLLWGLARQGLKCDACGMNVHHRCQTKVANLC
In short: (§1)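 GST-cleaved mouse PKCθ C1B (residues 232–281), E. coli-expressed, affinity/gel-filtration purified. PEG-precipitation [3H]PDBu binding; Kd from saturable plus linear non-specific fit. Ki: [3H]PDBu at 2–5-fold each construct's Kd, DOG or SAG 1–100000 nM, dried from chloroform with phospholipid, sonicated. PS dependence: total phospholipid 100 μg/ml, PS 0–100%, remainder PC, relative to 100% PS. Means ± S.E.M., three independent experiments.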

PKCθC1B Y239A = molecular target: T2, PKCθC1B Y239A (Mus musculus, UniProt Q02111, Y239A); assay: [3H]PDBu binding assay
T2 sequence (Q02111 232-281 Y239A): T1 sequence (Q02111 232-281) with Y8A
In short: as §1

PKCθC1B T243A = molecular target: T3, PKCθC1B T243A (Mus musculus, UniProt Q02111, T243A); assay: [3H]PDBu binding assay
T3 sequence (Q02111 232-281 T243A): T1 sequence (Q02111 232-281) with T12A
In short: as §1

PKCθC1B W253G = molecular target: T4, PKCθC1B W253G (Mus musculus, UniProt Q02111, W253G); assay: [3H]PDBu binding assay
T4 sequence (Q02111 232-281 W253G): T1 sequence (Q02111 232-281) with W22G

PKCθC1B L255G = molecular target: T5, PKCθC1B L255G (Mus musculus, UniProt Q02111, L255G); assay: [3H]PDBu binding assay
T5 sequence (Q02111 232-281 L255G): T1 sequence (Q02111 232-281) with L24G
In short: as §1

PKCθC1B Q258G = molecular target: T6, PKCθC1B Q258G (Mus musculus, UniProt Q02111, Q258G); assay: [3H]PDBu binding assay
T6 sequence (Q02111 232-281 Q258G): T1 sequence (Q02111 232-281) with Q27G
In short: as §1

full-length PKCθ Y239A = full-length PKCθ Y239A (Mus musculus, UniProt Q02111, Y239A); assay: Membrane translocation in HEK-293 cells; format: cell-based; conditions: 250 nM DOG, 2 h
full-length PKCθ T243A = full-length PKCθ T243A (Mus musculus, UniProt Q02111, T243A); assay: Membrane translocation in HEK-293 cells; format: cell-based; conditions: 250 nM DOG, 2 h
full-length PKCθ W253G = full-length PKCθ W253G (Mus musculus, UniProt Q02111, W253G); assay: Membrane translocation in HEK-293 cells; format: cell-based; conditions: 250 nM DOG, 2 h
full-length PKCθ L255G = full-length PKCθ L255G (Mus musculus, UniProt Q02111, L255G); assay: Membrane translocation in HEK-293 cells; format: cell-based; conditions: 250 nM DOG, 2 h
full-length PKCθ Q258G = full-length PKCθ Q258G (Mus musculus, UniProt Q02111, Q258G); assay: Membrane translocation in HEK-293 cells; format: cell-based; conditions: 250 nM DOG, 2 h
Sequence of full-length PKCθ Q258G (Q02111 whole entry Q258G): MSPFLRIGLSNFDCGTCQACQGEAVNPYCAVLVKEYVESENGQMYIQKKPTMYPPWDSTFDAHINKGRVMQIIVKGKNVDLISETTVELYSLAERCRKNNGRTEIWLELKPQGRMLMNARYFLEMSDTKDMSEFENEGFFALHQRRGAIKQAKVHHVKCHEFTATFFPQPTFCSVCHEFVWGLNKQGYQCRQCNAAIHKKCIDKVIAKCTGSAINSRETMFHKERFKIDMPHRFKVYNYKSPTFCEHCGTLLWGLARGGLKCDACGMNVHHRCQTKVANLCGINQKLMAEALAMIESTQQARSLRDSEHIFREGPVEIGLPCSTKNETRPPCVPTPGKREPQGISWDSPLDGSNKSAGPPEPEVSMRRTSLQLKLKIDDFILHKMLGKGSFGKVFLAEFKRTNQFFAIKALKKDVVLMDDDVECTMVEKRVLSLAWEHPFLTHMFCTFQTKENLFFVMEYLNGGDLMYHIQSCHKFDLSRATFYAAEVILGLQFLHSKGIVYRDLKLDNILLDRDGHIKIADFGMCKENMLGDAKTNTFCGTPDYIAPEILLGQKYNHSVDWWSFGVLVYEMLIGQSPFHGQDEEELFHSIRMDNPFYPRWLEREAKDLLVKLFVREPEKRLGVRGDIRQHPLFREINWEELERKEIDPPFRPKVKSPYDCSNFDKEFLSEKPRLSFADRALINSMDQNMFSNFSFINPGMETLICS

Sequence of full-length PKCθ Y239A (Q02111 whole entry Y239A): as the sequence (Q02111 whole entry Q258G) above, with Y239A, G258Q counted along it
Sequence of full-length PKCθ L255G (Q02111 whole entry L255G): as the sequence (Q02111 whole entry Q258G) above, with L255G, G258Q counted along it
Sequence of full-length PKCθ T243A (Q02111 whole entry T243A): as the sequence (Q02111 whole entry Q258G) above, with T243A, G258Q counted along it
Sequence of full-length PKCθ W253G (Q02111 whole entry W253G): as the sequence (Q02111 whole entry Q258G) above, with W253G, G258Q counted along it

SMILES: CCCCCCCC(=O)OC[C@H](CO)OC(=O)CCCCCCC [DOG, sn-1,2-dioctanoylglycerol]
- Ki/Kd (PKCθC1B wild-type; Ki of the diacylglycerol over Kd of PDBu): 41
- Ki (PKCθC1B wild-type; competition of [3H]PDBu binding, mean ± S.E.M.): 16.1 ± 0.7 nM
- Ki/Kd (PKCθC1B Y239A; PKCθ C1B Y239A, Ki of the diacylglycerol over Kd of PDBu): 26
- Ki (PKCθC1B Y239A; PKCθ C1B Y239A, competition of [3H]PDBu binding, mean ± S.E.M.): 86 ± 15 nM
- reduction in binding affinity compared with the wild-type (PKCθC1B Y239A; Y239A vs wild-type PKCθC1B (Kd for PDBu, Ki for DOG/SAG)): 5.34 fold
- Ki/Kd (PKCθC1B T243A; PKCθ C1B T243A, Ki of the diacylglycerol over Kd of PDBu): 34
- Ki (PKCθC1B T243A; PKCθ C1B T243A, competition of [3H]PDBu binding, mean ± S.E.M.): 21.5 ± 1.8 nM
- reduction in binding affinity compared with the wild-type (PKCθC1B T243A; T243A vs wild-type PKCθC1B (Kd for PDBu, Ki for DOG/SAG)): 1.34 fold
- Ki/Kd (PKCθC1B W253G; PKCθ C1B W253G, Ki of the diacylglycerol over Kd of PDBu): 159
- Ki (PKCθC1B W253G; PKCθ C1B W253G, competition of [3H]PDBu binding, mean ± S.E.M.): 470 ± 69 nM
- greater loss of affinity for DOG than for PDBu caused by W253G (PKCθC1B W253G; W253G vs wild-type): 4 fold
- reduction in binding affinity compared with the wild-type (PKCθC1B W253G; W253G vs wild-type PKCθC1B (Kd for PDBu, Ki for DOG/SAG)): 29.2 fold and 29 fold
- reduction in binding affinity compared with the wild-type (PKCθC1B L255G; L255G vs wild-type PKCθC1B (Kd for PDBu, Ki for DOG/SAG)): 4.72 fold
- Ki/Kd (PKCθC1B L255G; PKCθ C1B L255G, Ki of the diacylglycerol over Kd of PDBu): 17
- Ki (PKCθC1B L255G; PKCθ C1B L255G, competition of [3H]PDBu binding, mean ± S.E.M.): 76 ± 24 nM
- Ki/Kd (PKCθC1B Q258G; PKCθ C1B Q258G, Ki of the diacylglycerol over Kd of PDBu): 3
- Ki (PKCθC1B Q258G; PKCθ C1B Q258G, competition of [3H]PDBu binding, mean ± S.E.M.): 1840 ± 320 nM
- reduction in binding affinity compared with the wild-type (PKCθC1B Q258G; Q258G vs wild-type PKCθC1B (Kd for PDBu, Ki for DOG/SAG)): 114 fold
- reduction in membrane translocation compared with the wild-type (full-length PKCθ Y239A): 12.0%
- reduction in membrane translocation compared with the wild-type (full-length PKCθ T243A): 8.98%
- reduction in membrane translocation compared with the wild-type (full-length PKCθ W253G): 5.9%
- reduction in membrane translocation compared with the wild-type (full-length PKCθ L255G): 15.4%
- reduction in membrane translocation compared with the wild-type (full-length PKCθ Q258G): 15.9%
